Results published in article PMC3517082 (Molecular nutrition & food research, 2011).
“Also recorded” adds a separate entry of the source. Like-named read-outs stand apart in the source and are kept apart here.

Assays:
TrxR [1] = settings: 50 μM 4-HNE for 6 hr, HeLa cells; cited from earlier work
NF-κB [2] = settings: cited from earlier work
[3] = cited from earlier work
GSH [4] = settings: human endothelial cells, pretreatment; cited from earlier work
[5] = system: human endothelial HMEC-1 cells; settings: 12.5 μM acrolein; cited from earlier work
Trx1 = settings: cited from earlier work
Trx2 = settings: cited from earlier work
[6] = system: human endothelial HMEC-1 cells; assay: Protection of human endothelial cells from acrolein toxicity / cell death; assay type: cell-based
TrxR [7] = assay: TrxR specific activity in normal human bronchial epithelial cells; assay type: cell-based; settings: BEAS-2B cells, 2.5 μM acrolein, 30 min
Procedure, shortened: (§1)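 BEAS-2B normal human bronchial epithelial cells exposed to acrolein for 30 min, with vehicle-alone cultures as controls. Specific activity of TrxR, glutathione reductase (GSSG-R) and GAPDH determined by enzymatic assay. Significance (P < 0.01) judged against vehicle-treated cells.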

TrxR [8] = settings: 25 μM acrolein for 30 min, human umbilical vein endothelial cells; cited from earlier work
Prx1 = settings: acrolein-treated human bronchial cells; cited from earlier work
Prx3 = settings: acrolein-treated human bronchial cells; cited from earlier work
ASK1 bound to Trx1 = ASK1 bound to Trx1 (Homo sapiens, UniProt P10599); assay: Immunoprecipitation of ASK1 bound to Trx1 in HMEC-1 cells; assay type: cell-based; settings: acrolein 30 min
[9] = target: glutathione reductase (GSSG-R) (Homo sapiens, UniProt P00390); assay: Glutathione reductase specific activity in BEAS-2B cells; assay type: cell-based; settings: bronchial cells (BEAS-2B), 30 min
Procedure, shortened: as §1

[10] = target: glyceraldehyde-3-phosphate dehydrogenase (GAPDH) (Homo sapiens, UniProt P04406); assay: GAPDH specific activity in BEAS-2B cells; assay type: cell-based; settings: 30 min acrolein
Procedure, shortened: as §1

TrxR [11] = settings: A549 cells, cited from earlier work
[12] = depending on the cell type; cited from earlier work
p38 = p38 phosphorylation western blot in HMEC-1 cells; assay type: cell-based, human
Procedure, shortened: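 HMEC-1 cells treated with acrolein, with anisomycin (200 ng/ml) as a known activator and untreated cells as controls. Western blots probed with anti-phospho-p38 (Thr180/Tyr182) and anti-p38α for total p38α. 3–5 independent treatments per condition, compared against untreated control.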

glutathione reductase = settings: 25 μM acrolein, 30 min, human umbilical vein endothelial cells; cited from earlier work
JNK = JNK phosphorylation western blot in HMEC-1 cells; assay type: cell-based, human
Procedure, shortened: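 HMEC-1 endothelial cells given acrolein; anisomycin at 200 ng/ml served as positive activator, and untreated cells as reference. Immunoblots probed for phospho-JNK (Thr183/Tyr185) and with anti-pan-JNK for total JNK. n = 3–5 independent treatments for each condition.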

NF-κB [13] = settings: bovine endothelial cells; cited from earlier work
Trx = settings: cited from earlier work
TrxR [14] = settings: BEAS-2B cells, cited from earlier work
catalase = settings: 25 μM acrolein, 30 min, human umbilical vein endothelial cells; cited from earlier work
superoxide dismutase = settings: 25 μM acrolein, 30 min, human umbilical vein endothelial cells; cited from earlier work
Human endothelial cells = settings: 30 min; cited from earlier work
Purified TrxR = settings: 1 μM acrolein; cited from earlier work
NF-κB [15] = settings: A549 cells; cited from earlier work
glutathione peroxidase = settings: 25 μM acrolein, 30 min, human umbilical vein endothelial cells; cited from earlier work
AP-1 = settings: A549 cells, reporter construct; cited from earlier work
GSH [16] = assay: GSH levels in human endothelial cells; assay type: cell-based; settings: HMEC-1 cells, acrolein 30 min, recovery 1 or 2 h
[17] = human endothelial cells, limited experiments
[18] = 5 μM acrolein, human endothelial and bronchial epithelial cells

Sequence of glutathione reductase (GSSG-R) (P00390 44-522): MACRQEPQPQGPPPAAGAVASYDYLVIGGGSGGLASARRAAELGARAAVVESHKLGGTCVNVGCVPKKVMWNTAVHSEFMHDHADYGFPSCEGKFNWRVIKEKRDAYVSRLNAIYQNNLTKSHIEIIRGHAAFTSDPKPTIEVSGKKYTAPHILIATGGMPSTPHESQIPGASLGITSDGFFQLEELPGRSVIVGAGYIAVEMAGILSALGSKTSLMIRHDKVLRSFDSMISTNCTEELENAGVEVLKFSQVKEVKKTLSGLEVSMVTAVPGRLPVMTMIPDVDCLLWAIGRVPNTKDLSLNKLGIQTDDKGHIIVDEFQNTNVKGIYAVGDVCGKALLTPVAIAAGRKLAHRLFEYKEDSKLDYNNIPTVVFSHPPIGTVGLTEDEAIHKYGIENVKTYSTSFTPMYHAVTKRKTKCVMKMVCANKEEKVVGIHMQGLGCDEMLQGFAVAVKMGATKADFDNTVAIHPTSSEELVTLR
Sequence of ASK1 bound to Trx1 (P10599 2-105 limits assumed): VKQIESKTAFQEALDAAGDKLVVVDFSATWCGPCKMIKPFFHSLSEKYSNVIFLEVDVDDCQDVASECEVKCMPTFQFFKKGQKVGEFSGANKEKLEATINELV
Sequence of glyceraldehyde-3-phosphate dehydrogenase (GAPDH) (P04406 whole entry): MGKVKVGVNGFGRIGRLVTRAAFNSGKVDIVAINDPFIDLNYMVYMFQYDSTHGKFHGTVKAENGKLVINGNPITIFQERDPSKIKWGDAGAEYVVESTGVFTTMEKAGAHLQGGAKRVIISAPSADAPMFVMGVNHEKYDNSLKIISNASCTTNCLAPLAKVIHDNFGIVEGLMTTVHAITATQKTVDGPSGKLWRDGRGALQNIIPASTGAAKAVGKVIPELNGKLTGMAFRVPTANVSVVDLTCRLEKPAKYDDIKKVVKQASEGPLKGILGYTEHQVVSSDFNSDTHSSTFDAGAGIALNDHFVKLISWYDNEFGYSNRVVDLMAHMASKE

## CCCCCC(O)/C=C/C=O (stereo not drawn) [4-HNE, 4-hydroxynonenal]
TrxR [1]
  inhibition of TrxR activity: ca. 60%

## O=C/C=C/c1ccccc1 [Cinnamaldehyde]
NF-κB [2]
  effect on NF-κB activity: blocks NF-κB activity

## N[C@@H](CCC(=O)N[C@@H](CS)C(=O)NCC(=O)O)C(=O)O [GSH, reduced glutathione]
[3]
  pKa of thiol: 8.8

## CCOC(=O)CNC(=O)[C@H](CS)NC(=O)CC[C@H](N)C(=O)O [GSH-monoethyl ester]
GSH [4]
  increase in GSH levels: 64%
[5]
  protection of cells from acrolein: only a minor protection

## CC(=O)N[C@@H](CS)C(=O)O [NAC, N-acetylcysteine, reference compound]
Trx1; human endothelial cells, 2 hr pretreatment
  protection of Trx1 redox state from acrolein: partially protects
GSH [4]
  increase in GSH levels: 31%
Trx2; [17]
  protection of Trx2 from acrolein: did not protect

## C[S+]([O-])c1ccc(-c2nc(-c3ccncc3)c(-c3ccc(F)cc3)[nH]2)cc1 (stereo not drawn) [SB203580]
[6]; HMEC-1 cells, SB203580 10 μM 2 hr pretreatment, 5 and 12.5 μM acrolein 30 min, 14 hr in fresh medium
  protection from acrolein toxicity (Fig. 7): decreases acrolein toxicity; also recorded: protects

## Oc1c2ccccc2c2c3c(cccc13)N=N2 [SP600125]
[6]; human endothelial HMEC-1 cells, inhibitor alone
  effect on cell death by itself: increases cell death

## C=CC=O [acrolein, Prop-2-enal]
TrxR [7]
  effect on TrxR activity (Fig. 2): markedly inhibits
TrxR [8]
  inhibition of TrxR activity: 88%
Prx1
  oxidation of Prx1 to dimers: near complete oxidation
Trx1; [18]
  effect on reduced form of Trx1 (redox blot): eliminate the reduced forms
Trx1; human endothelial cells, 4-hr acrolein-free period
  recovery of Trx1 redox state after acrolein removal: modest recovery
Prx3
  oxidation of Prx3 to dimers: near complete oxidation
ASK1 bound to Trx1
  ASK1 bound to Trx1 (IP, Fig. 4): causes dissociation of ASK1 from Trx1
[9]; 12.5 μM acrolein
  inhibition of glutathione reductase activity (Fig. 2): ca. 40%
[9]; 2.5 or 5 μM acrolein
  effect on glutathione reductase activity (Fig. 2): not inhibited
[10]
  effect on cellular activity of glyceraldehyde phosphate dehydrogenase (Fig. 2): not significantly affected
TrxR [11]; 50-75 μM acrolein for 30 min
  inhibition of TrxR activity: ca. 65%
TrxR [11]; 2-4 hr after acrolein removal
  TrxR activity recovered after acrolein removal: 70-100%
[12]
  toxicity relative to formaldehyde: 10-200 times
p38
  phosphorylation of p38 (Fig. 5): causes phosphorylation of p38
Glutathione reductase
  effect on glutathione reductase: not inhibited; also recorded: unaffected
JNK
  phosphorylation of JNK (Fig. 6): causes phosphorylation of JNK
Trx2; [18]
  effect on reduced form of Trx2 (redox blot): eliminate the reduced forms
Trx2; [17]
  redox recovery of Trx2 after acrolein removal: not observed
NF-κB [13]
  effect on NF-κB DNA binding: blocks NF-κB DNA binding
Trx; A549 cancer cells
  concentration for maximal inhibition of Trx activity: ≥ 15 µM
Trx; A549 cells, 4 hr after acrolein removed
  recovery of Trx activity after acrolein removal: partial recovery
TrxR [14]; 1 μM acrolein
  effect on TrxR activity at 1 μM: significant inhibition
TrxR [14]; 4 hr after acrolein removal
  recovery of TrxR activity after acrolein removal: does not recover
TrxR [14]
  acrolein concentration that strongly inhibits TrxR activity: ≥ 2.5 µM
catalase
  effect on catalase: not inhibited
Superoxide dismutase
  effect on superoxide dismutase: not inhibited; also recorded: unaffected
Human endothelial cells
  cytotoxic concentration: ≥ 5 µM
Purified TrxR
  irreversible inhibition of purified TrxR: 80%
NF-κB [15]
  effect on NF-κB binding and activity: blocks both the binding and activity of NF-κB
Glutathione peroxidase
  effect on glutathione peroxidase: not inhibited; also recorded: unaffected
AP-1
  effect on AP-1 DNA binding and activity: decreases AP-1 binding to DNA and AP-1 activity
GSH [16]
  recovery of GSH levels once acrolein is removed (Fig. 3): recover quickly
